Data set [1] in a line: Compound was evaluated for its bioavailability after oral administration (200 mg) to Beagle dogs. It counts as ADME, organism-based, Canis lupus familiaris. To be noted: dog, in vivo. In a few lines: (§1)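 Randomized cross-over in four male beagles fasted overnight and 6 h postdose, water ad libitum. Single oral doses equal to 200 mg methyldopa; 100 mg methyldopa iv as reference. Jugular blood through 10 h. Plasma deproteinized with HClO4, internal standard ethyldopa, analyzed by C-18 HPLC with amperometric detection. AUC by trapezoids plus terminal extrapolation. Systemic availability relative to iv by Kwan-Till, constant nonrenal clearance; mean ± SD.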

The nature of data set [2]: Compound was evaluated for its urinary recovery after oral administration (200 mg) to Beagle dogs. It counts as ADME, organism-based, Canis lupus familiaris. The note with it: dog, urine, read-out: Activity. Summed up:
(§2)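 Four male beagles in cross-over, single oral doses equal to 200 mg methyldopa, 100 mg iv reference. Voided urine collected through 48 h, heated with HClO4 (99 °C, 15 min) to hydrolyze conjugates, methyldopa measured by HPLC-amperometry. Urinary recovery as % dose; renal clearance as total urinary recovery divided by plasma AUC; mean ± SD.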

The nature of data set [3]: Compound was evaluated for its renal clearance after oral administration (200 mg) to Beagle dogs. The class given is ADME, organism-based, Canis lupus familiaris. The note with it: dog, in vivo, read-out: Renal clearance. Summed up: as §2
The subject of data set [4] is Rattus norvegicus. The data set is described as follows: Antihypertensive activity was evaluated in SH rats by measuring imax reduction in mean arterial pressure at 0.12 mM/kg dose administered perorally; equivalent to 25 mg/kg of methyldopa. It counts as functional, Artery. The note with it: route oral. Summed up:
(§3)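 Unanesthetized male Wistar-Okamoto spontaneously hypertensive rats (290-350 g, 16-24 weeks), six per group, dosed orally at 0.12, 0.24 or 0.47 mmol/kg, equal to 25, 50 or 100 mg/kg methyldopa; doses based on base weight. Arterial pressure recorded continuously by transducer, mean pressure printed every 1/2 h. Initial pressure and maximum fall recorded, mean ± SE.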

Data set [5] deals with Rattus norvegicus. Put plainly: Antihypertensive activity was evaluated in SH rats by measuring max reduction in mean arterial pressure at 0.24 mM/kg dose administered perorally; equivalent to 50 mg/kg of methyldopa. The class given is functional, Artery. The note with it: route oral. In a few lines:
as §3

Data set [6] relates to Rattus norvegicus. Put plainly: Antihypertensive activity was evaluated in SH rats by measuring max reduction in mean arterial pressure at 0.47 mM/kg dose administered perorally; equivalent to 100 mg/kg of methyldopa. It counts as functional, Artery. To be noted: route oral. Summed up: as §3
Data set [7] has as its system Rattus norvegicus. Put plainly: Antihypertensive activity was evaluated in SH rats by measuring initial mean arterial pressure at 0.12 mM/kg dose administered perorally; equivalent to 25 mg/kg of methyldopa. It counts as functional, Artery. To be noted: route oral. In a few lines: as §3
The subject of data set [8] is Rattus norvegicus. Put plainly: Antihypertensive activity was evaluated in SH rats by measuring initial mean arterial pressure at 0.24 mM/kg dose administered perorally; equivalent to 50 mg/kg of methyldopa. It counts as functional, Artery. To be noted: route oral. In a few lines: as §3
Data set [9] has as its system Rattus norvegicus. Put plainly: Antihypertensive activity was evaluated in SH rats by measuring initial mean arterial pressure at 0.47 mM/kg dose administered perorally; equivalent to 100 mg/kg of methyldopa. The class given is functional, Artery. To be noted: route oral. In a few lines: as §3
The nature of data set [10]: Systemic availability with respect to methyldopa was determined. The class given is ADME. Summed up:
as §1

Data set [11] deals with Rattus norvegicus. The data set is described as follows: Antihypertensive activity was evaluated in SH rats by measuring imax reduction in mean arterial pressure at 0.24 mM/kg dose administered perorally; equivalent to 50 mg/kg of methyldopa. It counts as functional, Artery. The note with it: route oral. In a few lines:
as §3

Data set [12] can be described thus: Compound was evaluated for its bioavailability after intravenous administration (100 mg) to Beagle dogs.
A short description of data set [13]: Compound was evaluated for its renal clearance after intravenous administration (100 mg) to Beagle dogs.
The nature of data set [14]: Compound was evaluated for its urinary recovery after intravenous administration (100 mg) to Beagle dogs.

As for `Cc1oc(=O)oc1COC(=O)C(C)(N)Cc1ccc(O)c(O)c1` (stereo not given), in data set [1], the AUC came to 61700 ng·h/mL. In addition, the dose excreted in data set [2] was found to be 53.2%. Besides, in [3], the CL renal stood at 29.2 mL/min. Also, the “Max reduction in mean arterial pressure” value is 29 mmHg in the data set on Rattus norvegicus [4], 38 mmHg in the data set with Rattus norvegicus [5] and 52 mmHg in the data set with Rattus norvegicus [6]. Besides, the “Initial mean arterial pressure” value with Rattus norvegicus [7] is 180 mmHg; in the data set on Rattus norvegicus [8], 172 mmHg; in the data set on Rattus norvegicus [9], 164 mmHg. This compound also returned an Activity in data set [10] of 94.2%.

With `CC(OC(=O)C(C)(C)C)OC(=O)C(C)(N)Cc1ccc(O)c(O)c1.Cl` (stereo not given), the “Max reduction in mean arterial pressure” value with Rattus norvegicus [4] is recorded as 23 mmHg; in the data set on Rattus norvegicus [5], 60 mmHg; in the data set with Rattus norvegicus [6] it was 83 mmHg. Also, the “Initial mean arterial pressure” value was determined as 181 mmHg in the data set on Rattus norvegicus [7], 181 mmHg in the data set on Rattus norvegicus [8] and 179 mmHg with Rattus norvegicus [9].

`CC(N)(Cc1ccc(O)c(O)c1)C(=O)OCc1oc(=O)oc1C(C)(C)C` (stereo not given) displayed an AUC in [1] of 37400 ng·h/mL. In addition, the dose excreted in [2] came to 31.4%. In data set [3], the CL renal amounted to 29.3 mL/min. In addition, the entries for the “Max reduction in mean arterial pressure” value in the data set with Rattus norvegicus [4], in the data set on Rattus norvegicus [5] and with Rattus norvegicus [6] were 24 mmHg, 45 mmHg and 93 mmHg, respectively. Moreover, the “Initial mean arterial pressure” value in the data set with Rattus norvegicus [7] is reported as 182 mmHg; in the data set with Rattus norvegicus [8], 172 mmHg; with Rattus norvegicus [9], 185 mmHg. In data set [10], this compound gave an Activity of 55.7%.

As for `C[C@](N)(Cc1ccc(O)c(O)c1)C(=O)O` [METHYLDOPA], the AUC in data set [1] is 58300 ng·h/mL; in [12] it was 32600 ng·h/mL. Moreover, in data set [2], the dose excreted came to 54.2%. Also, the CL renal in data set [3] was 31.9 mL/min. The “Max reduction in mean arterial pressure” value in the data set on Rattus norvegicus [11] came out at 37 mmHg. For the same compound, the “Initial mean arterial pressure” value in the data set on Rattus norvegicus [8] is recorded as 174 mmHg. Moreover, the Activity in data set [10] is listed as 92.1%; in data set [14], 57.7%. The Renal clearance in [13] stood at 31.8 mL/min.

Source of the values: ChEMBL document CHEMBL1122662, “3-Hydroxy-alpha-methyltyrosine progenitors: synthesis and evaluation of some (2-oxo-1,3-dioxol-4-yl)methyl esters” (J Med Chem, 1984).
